pIC50: −log10 of the molar value.
Tests used:
[1] = target: MAP kinase-interacting serine/threonine-protein kinase 2 (Homo sapiens) (UniProt Q9HBH9); experiment: Inhibition of MNK2 assessed as residual activity at 0.1 uM by Cherenkov counting relative to control in presence of 50 uM ATP
Outline: (§1)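 Single-concentration selectivity screen at 0.1 μM against a panel of 76 protein kinases. Each kinase was run at an ATP level approximating its Km for ATP. Output is mean residual activity as % of the control assay without compound, n = 3 ± SD.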

[2] = target: Serine/threonine-protein kinase PLK1 (Homo sapiens) (UniProt P53350); experiment: Inhibition of PLK1 assessed as residual activity at 0.1 uM by Cherenkov counting relative to control in presence of 5 uM ATP
Sequence of Serine/threonine-protein kinase PLK1 (Homo sapiens) (P53350 whole entry): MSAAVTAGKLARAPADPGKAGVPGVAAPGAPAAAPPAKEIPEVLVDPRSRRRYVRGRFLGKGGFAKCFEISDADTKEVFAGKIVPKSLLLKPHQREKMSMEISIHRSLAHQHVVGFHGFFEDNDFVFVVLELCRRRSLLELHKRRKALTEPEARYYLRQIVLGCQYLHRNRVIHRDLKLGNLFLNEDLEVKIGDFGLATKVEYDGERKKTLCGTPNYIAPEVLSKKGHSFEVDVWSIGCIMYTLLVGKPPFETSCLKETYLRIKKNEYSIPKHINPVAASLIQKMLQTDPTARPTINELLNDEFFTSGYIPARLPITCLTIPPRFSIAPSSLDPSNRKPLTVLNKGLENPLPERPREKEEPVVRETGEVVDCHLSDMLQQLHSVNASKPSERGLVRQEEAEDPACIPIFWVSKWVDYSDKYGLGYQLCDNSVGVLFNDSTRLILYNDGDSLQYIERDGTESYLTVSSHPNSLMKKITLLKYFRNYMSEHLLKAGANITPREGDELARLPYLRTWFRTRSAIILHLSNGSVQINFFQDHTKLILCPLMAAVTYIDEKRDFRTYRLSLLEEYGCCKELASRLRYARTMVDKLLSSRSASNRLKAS
Outline: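 Single-concentration screen at 0.1 μM in a 76-kinase panel. ATP for each kinase was set near its Km for ATP. Residual activity is given as a percentage of control assays without compound, mean of n = 3 ± SD.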

[3] = target: T1, Inhibitor of nuclear factor kappa-B kinase subunit epsilon (Homo sapiens) (UniProt Q14164); experiment: Inhibition of IKKepsilon assessed as residual activity at 0.1 uM by Cherenkov counting relative to control in presence of 50 uM ATP
T1 sequence (whole entry): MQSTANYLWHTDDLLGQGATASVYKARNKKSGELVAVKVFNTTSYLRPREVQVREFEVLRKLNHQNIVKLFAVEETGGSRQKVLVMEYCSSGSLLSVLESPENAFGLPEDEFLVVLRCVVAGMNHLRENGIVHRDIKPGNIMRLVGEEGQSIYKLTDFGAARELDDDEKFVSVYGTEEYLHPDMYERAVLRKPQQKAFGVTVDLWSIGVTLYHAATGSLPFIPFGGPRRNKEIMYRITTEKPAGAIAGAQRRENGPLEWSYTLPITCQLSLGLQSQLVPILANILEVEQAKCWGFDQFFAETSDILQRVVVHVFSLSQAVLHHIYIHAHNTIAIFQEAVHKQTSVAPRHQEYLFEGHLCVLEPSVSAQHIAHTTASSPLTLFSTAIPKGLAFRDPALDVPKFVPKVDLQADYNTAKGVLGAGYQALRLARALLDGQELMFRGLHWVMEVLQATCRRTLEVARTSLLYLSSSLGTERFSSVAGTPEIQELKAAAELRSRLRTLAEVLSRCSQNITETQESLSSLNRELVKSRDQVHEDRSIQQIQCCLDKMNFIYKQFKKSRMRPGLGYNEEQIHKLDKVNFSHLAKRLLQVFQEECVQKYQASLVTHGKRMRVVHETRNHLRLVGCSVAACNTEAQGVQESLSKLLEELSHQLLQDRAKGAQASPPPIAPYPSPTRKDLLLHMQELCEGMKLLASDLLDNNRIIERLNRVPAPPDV
Outline: (§2)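 Single-concentration screen at 0.1 µM across a panel of 76 protein kinases. Each kinase was run at an ATP concentration approximating its ATP Km. Results are % mean residual activity versus control assays without compound (n = 3 ± SD).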

[4] = target: MAP/microtubule affinity-regulating kinase 3 (Homo sapiens) (UniProt P27448); experiment: Inhibition of MARK3 assessed as residual activity at 0.1 uM by Cherenkov counting relative to control in presence of 5 uM ATP; outline: as §1
Sequence of MAP/microtubule affinity-regulating kinase 3 (Homo sapiens) (P27448 whole entry, looked up): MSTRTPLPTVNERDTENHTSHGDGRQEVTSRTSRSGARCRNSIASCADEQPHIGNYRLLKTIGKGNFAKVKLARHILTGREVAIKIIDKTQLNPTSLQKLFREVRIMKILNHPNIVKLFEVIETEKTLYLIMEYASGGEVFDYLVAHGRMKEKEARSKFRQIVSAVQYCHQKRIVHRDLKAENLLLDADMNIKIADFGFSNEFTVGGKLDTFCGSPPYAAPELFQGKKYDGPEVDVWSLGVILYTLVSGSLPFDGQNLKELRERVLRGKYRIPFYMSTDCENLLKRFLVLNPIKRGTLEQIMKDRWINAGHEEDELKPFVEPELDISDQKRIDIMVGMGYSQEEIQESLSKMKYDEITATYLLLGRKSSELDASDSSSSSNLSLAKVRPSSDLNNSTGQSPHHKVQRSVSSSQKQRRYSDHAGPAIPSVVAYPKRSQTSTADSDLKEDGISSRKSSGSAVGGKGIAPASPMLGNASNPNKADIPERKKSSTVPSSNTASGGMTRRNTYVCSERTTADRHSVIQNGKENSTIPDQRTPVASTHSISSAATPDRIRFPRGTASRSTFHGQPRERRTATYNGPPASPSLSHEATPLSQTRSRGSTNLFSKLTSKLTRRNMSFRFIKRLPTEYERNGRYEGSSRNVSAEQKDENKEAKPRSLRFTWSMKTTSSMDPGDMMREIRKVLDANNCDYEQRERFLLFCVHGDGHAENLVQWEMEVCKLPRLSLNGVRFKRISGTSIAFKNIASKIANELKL

[5] = target: T2, Inhibitor of nuclear factor kappa-B kinase subunit beta (Homo sapiens) (UniProt O14920); experiment: Inhibition of IKK-beta assessed as residual activity at 0.1 uM by Cherenkov counting relative to control in presence of 5 uM ATP; outline: as §2
T2 sequence (whole entry): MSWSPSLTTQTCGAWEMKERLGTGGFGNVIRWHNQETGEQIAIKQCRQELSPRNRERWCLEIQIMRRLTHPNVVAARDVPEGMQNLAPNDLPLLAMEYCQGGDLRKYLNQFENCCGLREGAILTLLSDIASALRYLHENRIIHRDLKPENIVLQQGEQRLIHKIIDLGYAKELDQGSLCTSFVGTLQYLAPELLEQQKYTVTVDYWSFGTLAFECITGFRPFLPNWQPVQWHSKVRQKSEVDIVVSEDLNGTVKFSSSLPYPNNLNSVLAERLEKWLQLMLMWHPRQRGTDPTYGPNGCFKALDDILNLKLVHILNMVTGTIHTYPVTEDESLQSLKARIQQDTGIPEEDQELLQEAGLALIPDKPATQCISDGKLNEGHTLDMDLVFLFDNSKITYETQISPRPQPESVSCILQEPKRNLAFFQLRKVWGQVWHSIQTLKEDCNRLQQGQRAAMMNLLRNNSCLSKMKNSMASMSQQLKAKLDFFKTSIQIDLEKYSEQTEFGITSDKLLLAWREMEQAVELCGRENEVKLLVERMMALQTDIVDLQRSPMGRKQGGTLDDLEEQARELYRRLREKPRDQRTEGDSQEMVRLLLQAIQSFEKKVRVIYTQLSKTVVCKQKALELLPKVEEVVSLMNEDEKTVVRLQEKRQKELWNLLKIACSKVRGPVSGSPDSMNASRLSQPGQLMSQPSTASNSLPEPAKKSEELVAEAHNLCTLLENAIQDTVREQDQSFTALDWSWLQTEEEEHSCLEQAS

[6] = target: Fibroblast growth factor receptor 1 (Homo sapiens) (UniProt P11362); experiment: Inhibition of FGFR1 assessed as residual activity at 0.1 uM by Cherenkov counting relative to control in presence of 20 uM ATP; outline: as §2
Sequence of Fibroblast growth factor receptor 1 (Homo sapiens) (P11362 22-822 limits assumed): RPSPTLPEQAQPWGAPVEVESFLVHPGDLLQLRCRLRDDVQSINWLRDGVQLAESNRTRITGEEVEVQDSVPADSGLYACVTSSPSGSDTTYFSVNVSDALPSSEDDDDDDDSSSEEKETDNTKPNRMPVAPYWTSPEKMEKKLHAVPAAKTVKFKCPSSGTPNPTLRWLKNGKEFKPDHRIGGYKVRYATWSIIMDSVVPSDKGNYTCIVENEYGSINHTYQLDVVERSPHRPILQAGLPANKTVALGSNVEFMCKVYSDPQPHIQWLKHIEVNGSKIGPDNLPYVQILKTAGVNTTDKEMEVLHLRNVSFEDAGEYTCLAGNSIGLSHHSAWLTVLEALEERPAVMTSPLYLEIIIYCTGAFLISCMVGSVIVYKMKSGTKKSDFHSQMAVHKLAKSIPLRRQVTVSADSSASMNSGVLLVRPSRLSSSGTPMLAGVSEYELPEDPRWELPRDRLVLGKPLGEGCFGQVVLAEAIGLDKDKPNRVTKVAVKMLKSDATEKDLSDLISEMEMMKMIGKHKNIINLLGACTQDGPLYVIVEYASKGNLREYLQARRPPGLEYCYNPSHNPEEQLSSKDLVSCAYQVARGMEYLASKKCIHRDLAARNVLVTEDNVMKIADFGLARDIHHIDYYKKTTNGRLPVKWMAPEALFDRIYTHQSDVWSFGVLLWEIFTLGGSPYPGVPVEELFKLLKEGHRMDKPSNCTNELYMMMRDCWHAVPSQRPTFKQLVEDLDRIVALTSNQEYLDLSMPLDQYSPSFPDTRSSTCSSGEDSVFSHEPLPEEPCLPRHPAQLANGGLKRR

[7] = target: Serine/threonine-protein kinase pim-2 (Homo sapiens) (UniProt Q9P1W9); experiment: Inhibition of PIM2 assessed as residual activity at 0.1 uM by Cherenkov counting relative to control in presence of 5 uM ATP; outline: as §1
Sequence of Serine/threonine-protein kinase pim-2 (Homo sapiens) (Q9P1W9 whole entry, looked up, the tested form may be a part): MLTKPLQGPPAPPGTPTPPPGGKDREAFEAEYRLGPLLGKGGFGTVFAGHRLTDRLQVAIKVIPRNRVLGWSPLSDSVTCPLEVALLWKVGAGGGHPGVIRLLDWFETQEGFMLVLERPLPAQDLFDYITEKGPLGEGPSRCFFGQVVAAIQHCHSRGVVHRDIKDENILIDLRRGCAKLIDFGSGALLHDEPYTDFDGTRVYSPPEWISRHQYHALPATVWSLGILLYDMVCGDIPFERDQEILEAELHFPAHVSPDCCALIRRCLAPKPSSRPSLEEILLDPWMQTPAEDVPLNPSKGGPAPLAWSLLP

[8] = Selectivity ratio of IC50 for recombinant CK1epsilon to IC50 for GST-fused rat CK1delta
[9] = target: Casein kinase I isoform epsilon (Homo sapiens, UniProt P49674); experiment: Inhibition of recombinant CK1epsilon by Cherenkov counting in presence of 20 uM ATP
Sequence of Casein kinase I isoform epsilon (P49674 whole entry, canonical isoform): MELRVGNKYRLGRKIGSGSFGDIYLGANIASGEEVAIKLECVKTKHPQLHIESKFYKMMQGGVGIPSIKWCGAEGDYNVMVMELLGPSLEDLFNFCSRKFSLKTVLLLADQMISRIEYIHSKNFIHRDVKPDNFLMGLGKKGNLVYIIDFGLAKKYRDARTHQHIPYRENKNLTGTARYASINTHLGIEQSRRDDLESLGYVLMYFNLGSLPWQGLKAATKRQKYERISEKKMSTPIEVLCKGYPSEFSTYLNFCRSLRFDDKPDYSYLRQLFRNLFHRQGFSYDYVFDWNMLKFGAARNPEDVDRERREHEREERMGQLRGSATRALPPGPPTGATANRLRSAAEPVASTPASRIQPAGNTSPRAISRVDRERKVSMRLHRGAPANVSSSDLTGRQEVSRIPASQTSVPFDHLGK

[10] = target: Serine/threonine-protein kinase 26 (Homo sapiens) (UniProt Q9P289); experiment: Inhibition of MST4 assessed as residual activity at 10 uM by Cherenkov counting relative to control in presence of 20 uM ATP
Sequence of Serine/threonine-protein kinase 26 (Homo sapiens) (Q9P289 2-416 limits assumed): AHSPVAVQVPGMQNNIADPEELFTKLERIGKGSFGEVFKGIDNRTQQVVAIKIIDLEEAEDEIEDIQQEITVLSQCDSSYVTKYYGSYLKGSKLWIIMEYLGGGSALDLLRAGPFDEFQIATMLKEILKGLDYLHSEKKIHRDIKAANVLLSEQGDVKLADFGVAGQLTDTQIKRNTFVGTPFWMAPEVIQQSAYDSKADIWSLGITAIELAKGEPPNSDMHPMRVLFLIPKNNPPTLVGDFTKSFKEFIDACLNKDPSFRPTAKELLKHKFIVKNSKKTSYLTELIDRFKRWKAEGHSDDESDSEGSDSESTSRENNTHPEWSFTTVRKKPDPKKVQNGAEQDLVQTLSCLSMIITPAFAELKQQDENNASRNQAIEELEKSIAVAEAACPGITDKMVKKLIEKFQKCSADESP

[11] = Inhibition of PHK assessed as residual activity at 10 uM by Cherenkov counting relative to control
[12] = target: RAC-beta serine/threonine-protein kinase (Homo sapiens) (UniProt P31751); experiment: Inhibition of PKBbeta assessed as residual activity at 10 uM by Cherenkov counting relative to control in presence of 50 uM ATP
Sequence of RAC-beta serine/threonine-protein kinase (Homo sapiens) (P31751 whole entry): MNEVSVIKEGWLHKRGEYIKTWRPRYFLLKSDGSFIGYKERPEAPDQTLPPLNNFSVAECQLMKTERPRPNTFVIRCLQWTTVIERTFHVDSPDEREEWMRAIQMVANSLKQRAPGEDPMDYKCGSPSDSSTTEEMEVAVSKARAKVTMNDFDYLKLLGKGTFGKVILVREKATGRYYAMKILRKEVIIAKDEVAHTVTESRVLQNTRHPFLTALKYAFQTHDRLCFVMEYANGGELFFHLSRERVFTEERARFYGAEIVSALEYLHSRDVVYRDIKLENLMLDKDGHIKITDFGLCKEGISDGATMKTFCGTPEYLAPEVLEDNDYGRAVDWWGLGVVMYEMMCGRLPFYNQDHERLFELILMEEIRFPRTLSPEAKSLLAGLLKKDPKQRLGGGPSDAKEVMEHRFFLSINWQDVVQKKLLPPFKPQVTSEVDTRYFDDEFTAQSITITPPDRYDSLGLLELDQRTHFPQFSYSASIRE
Outline: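 Single-concentration profiling at 10 μM in a 78-kinase panel. Kinase activity is expressed as a percentage of control assays run without compound.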

[13] = target: Serine/threonine-protein kinase Chk2 (Homo sapiens) (UniProt O96017); experiment: Inhibition of CHK2 assessed as residual activity at 10 uM by Cherenkov counting relative to control in presence of 20 uM ATP
Sequence of Serine/threonine-protein kinase Chk2 (Homo sapiens) (O96017 whole entry): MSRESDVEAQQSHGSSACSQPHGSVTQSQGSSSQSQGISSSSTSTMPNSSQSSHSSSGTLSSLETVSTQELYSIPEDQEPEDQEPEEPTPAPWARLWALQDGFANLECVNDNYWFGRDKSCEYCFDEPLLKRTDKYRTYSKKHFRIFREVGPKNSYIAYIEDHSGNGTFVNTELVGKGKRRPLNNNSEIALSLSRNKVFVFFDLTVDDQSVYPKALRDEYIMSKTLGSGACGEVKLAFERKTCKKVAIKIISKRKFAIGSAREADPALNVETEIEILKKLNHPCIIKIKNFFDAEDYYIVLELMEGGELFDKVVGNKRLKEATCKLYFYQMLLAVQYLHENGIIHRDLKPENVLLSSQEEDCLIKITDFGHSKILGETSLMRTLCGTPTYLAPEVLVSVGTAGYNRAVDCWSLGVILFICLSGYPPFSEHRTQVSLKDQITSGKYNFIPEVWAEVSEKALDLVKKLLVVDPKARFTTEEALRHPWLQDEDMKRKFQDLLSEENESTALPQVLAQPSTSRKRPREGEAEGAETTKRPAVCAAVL
Outline: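 Single-point profiling at 10 µM in a panel of 78 protein kinases. Kinase activity is expressed as a percentage relative to control assays without compound.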

Sequence of MAP kinase-interacting serine/threonine-protein kinase 2 (Homo sapiens) (Q9HBH9 whole entry, looked up): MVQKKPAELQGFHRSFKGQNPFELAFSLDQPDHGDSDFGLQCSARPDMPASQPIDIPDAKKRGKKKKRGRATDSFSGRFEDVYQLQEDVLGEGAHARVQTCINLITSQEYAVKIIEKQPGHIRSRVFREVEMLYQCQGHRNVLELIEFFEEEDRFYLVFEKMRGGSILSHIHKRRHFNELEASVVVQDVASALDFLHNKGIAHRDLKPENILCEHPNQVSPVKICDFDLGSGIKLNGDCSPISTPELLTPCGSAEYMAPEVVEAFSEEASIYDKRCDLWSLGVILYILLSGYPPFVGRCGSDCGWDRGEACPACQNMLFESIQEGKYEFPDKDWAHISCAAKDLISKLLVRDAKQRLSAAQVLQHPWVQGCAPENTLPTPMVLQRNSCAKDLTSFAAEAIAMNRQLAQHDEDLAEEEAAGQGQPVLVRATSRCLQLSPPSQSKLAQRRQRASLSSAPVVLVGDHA

Structure (SMILES): COc1ccc(/C=C/C(=O)Nc2cc(-c3[nH]c(SC)nc3-c3ccc(F)cc3)ccn2)c(OC)c1
- Activity [1]: 85%
- Activity [2]: 97%
- Activity [3]: 97%
- Activity [4]: 87%
- Activity [5]: 84%
- Activity [6]: 50%
- Activity [7]: 87%
- Ratio IC50 [8]: 15
- pIC50 [9]: 7.14

Structure (SMILES): COc1ccc(/C=C/C(=O)Nc2cc(-c3[nH]c([S+](C)[O-])nc3-c3ccc(F)cc3)ccn2)c(OC)c1 (stereo unspecified)
- Activity [1]: 88%
- Activity [2]: 110%
- Activity [3]: 90%
- Activity [4]: 89%
- Activity [5]: 87%
- Activity [6]: 50%
- Activity [7]: 101%
- Ratio IC50 [8]: 41
- pIC50 [9]: 6.35

Structure (SMILES): CC(C)c1onc(-c2ccc(F)cc2)c1-c1ccncc1
- Activity [10]: 88%
- Activity [11]: 96%
- Activity [12]: 101%
- Activity [13]: 104%

Structure (SMILES): CC(C)c1noc(-c2ccc(F)cc2)c1-c1ccncc1
- Activity [10]: 102%
- Activity [11]: 99%
- Activity [12]: 104%
- Activity [13]: 109%

Source: ChEMBL document CHEMBL1155278, “3,4-Diaryl-isoxazoles and -imidazoles as potent dual inhibitors of p38alpha mitogen activated protein kinase and casein kinase 1delta” (J Med Chem, 2009)
